Assay results from ChEMBL document CHEMBL5143669, “Stapled peptides as scaffolds for developing radiotracers for intracellular targets: Preliminary evaluation of a radioiodinated MDM2-binding stapled peptide in the SJSA-1 osteosarcoma model” (Bioorg Med Chem Lett, 2022).

Legend:
[1] = Drug uptake in MDM2-amplified human SJSA-1 cells expressing wild type p53 at 5 to 50 uM incubated for 1 hr; type: ADME, cell-based; details: sjsa-1, 1 h, dose 5-50 µM
In short: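 SJSA-1 cells (MDM2-amplified, wild-type p53) in 24-well plates were incubated 1 h with 125I-labeled peptide in serum-free RPMI-1640, with or without unlabeled parent peptide (5–50 μM) for blocking. They were then washed three times with PBS and lysed; retained activity was normalized to well protein (%/mg protein). Triplicates, mean ± SD.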

[2] = Drug uptake in MDM2-amplified human SJSA-1 cells expressing wild type p53 assessed as released into supernatant incubated for 0.5 hrs subsequently re-incubating the cells with fresh medium for up to 2 hrs; type: ADME, cell-based; details: sjsa-1, 0.5 h
In short: (§1)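 SJSA-1 cells were loaded with 125I-labeled peptide for 1 h, then reincubated in fresh medium for 0.5–2 h. Cell-retained activity and cumulative release into the supernatant were expressed as percentage of initially bound activity.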

[3] = Drug uptake in MDM2-amplified human SJSA-1 cells expressing wild type p53 assessed as initially bound radioactivity incubated for 1 hrs subsequently re-incubating the cells with fresh medium for up to 2 hrs; type: ADME, cell-based; details: sjsa-1, 1 h; in short: as §1
[4] = Drug uptake in MDM2-amplified human SJSA-1 cells expressing wild type p53 assessed as initially bound radioactivity incubated for 1.5 hrs subsequently re-incubating the cells with fresh medium for up to 2 hrs; type: ADME, cell-based; details: sjsa-1, 1.5 h; in short: as §1
[5] = Drug uptake in MDM2-amplified human SJSA-1 cells expressing wild type p53 assessed as initially bound radioactivity incubated for 2 hrs subsequently re-incubating the cells with fresh medium for up to 2 hrs; type: ADME, cell-based; details: sjsa-1, 2 h; in short: as §1
[6] = Biodistribution in Liver of athymic mouse xenografted with human SJSA-1 cells at 166.5 kBq, iv after 30 mins by automated gamma counting method; type: ADME, organism-based; details: in vivo, 0.5 h
In short: (§2)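 125I-labeled peptide (166.5 kBq in 100 μL) was injected via tail vein into athymic mice bearing flank SJSA-1 xenografts, n = 5 per time point. Tumors, blood and major organs were gamma-counted at 0.5, 2, 6 and 24 h post-injection. Values are %ID/g.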

[7] = Biodistribution in Lung of athymic mouse xenografted with human SJSA-1 cells at 166.5 kBq, iv after 30 mins by automated gamma counting method; type: ADME, organism-based; details: in vivo, 0.5 h; in short: as §2
[8] = Biodistribution in Heart of athymic mouse xenografted with human SJSA-1 cells at 166.5 kBq, iv after 30 mins by automated gamma counting method; type: ADME, organism-based; details: in vivo, 0.5 h; in short: as §2
[9] = Biodistribution in Kidney of athymic mouse xenografted with human SJSA-1 cells at 166.5 kBq, iv after 30 mins by automated gamma counting method; type: ADME, organism-based; details: in vivo, 0.5 h; in short: as §2
[10] = Biodistribution in Stomach of athymic mouse xenografted with human SJSA-1 cells at 166.5 kBq, iv after 30 mins by automated gamma counting method; type: ADME, organism-based; details: in vivo, 0.5 h
In short: (§3)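 Athymic mice bearing flank SJSA-1 xenografts received 125I-SIB-labeled peptide (166.5 kBq, 100 μL) by tail vein; groups of five per time point. Tumor, blood and organs were taken at 0.5–24 h and counted by gamma counter; values expressed as %ID/g.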

[11] = Biodistribution in Large intestine of athymic mouse xenografted with human SJSA-1 cells at 166.5 kBq, iv after 30 mins by automated gamma counting method; type: ADME, organism-based; details: in vivo, 0.5 h; in short: as §2
[12] = Biodistribution in Thyroid of athymic mouse xenografted with human SJSA-1 cells at 166.5 kBq, iv after 30 mins by automated gamma counting method; type: ADME, organism-based, Thyroid gland; details: in vivo, 0.5 h; in short: as §3
[13] = Biodistribution in Bone of athymic mouse xenografted with human SJSA-1 cells at 166.5 kBq, iv after 30 mins by automated gamma counting method; type: ADME, organism-based, Bone element; details: in vivo, 0.5 h; in short: as §2
[14] = Biodistribution in Brain of athymic mouse xenografted with human SJSA-1 cells at 166.5 kBq, iv after 30 mins by automated gamma counting method; type: ADME, organism-based; details: in vivo, 0.5 h; in short: as §2
[15] = Biodistribution in Spleen of athymic mouse xenografted with human SJSA-1 cells at 166.5 kBq, iv after 2 hrs by automated gamma counting method; type: ADME, organism-based; details: in vivo; in short: as §2
[16] = Biodistribution in Lung of athymic mouse xenografted with human SJSA-1 cells at 166.5 kBq, iv after 2 hrs by automated gamma counting method; type: ADME, organism-based; details: in vivo; in short: as §2
[17] = Biodistribution in Heart of athymic mouse xenografted with human SJSA-1 cells at 166.5 kBq, iv after 2 hrs by automated gamma counting method; type: ADME, organism-based; details: in vivo; in short: as §2
[18] = Biodistribution in Kidney of athymic mouse xenografted with human SJSA-1 cells at 166.5 kBq, iv after 2 hrs by automated gamma counting method; type: ADME, organism-based; details: in vivo; in short: as §2
[19] = Biodistribution in Urinary bladder of athymic mouse xenografted with human SJSA-1 cells at 166.5 kBq, iv after 2 hrs by automated gamma counting method; type: ADME, organism-based; details: in vivo; in short: as §3
[20] = Biodistribution in Stomach of athymic mouse xenografted with human SJSA-1 cells at 166.5 kBq, iv after 2 hrs by automated gamma counting method; type: ADME, organism-based; details: in vivo; in short: as §3
[21] = Biodistribution in Small intestine of athymic mouse xenografted with human SJSA-1 cells at 166.5 kBq, iv after 2 hrs by automated gamma counting method; type: ADME, organism-based; details: in vivo; in short: as §2
[22] = Biodistribution in Large intestine of athymic mouse xenografted with human SJSA-1 cells at 166.5 kBq, iv after 2 hrs by automated gamma counting method; type: ADME, organism-based; details: in vivo; in short: as §2
[23] = Biodistribution in Liver of athymic mouse xenografted with human SJSA-1 cells at 166.5 kBq, iv after 6 hrs by automated gamma counting method; type: ADME, organism-based; details: in vivo; in short: as §2
[24] = Biodistribution in Spleen of athymic mouse xenografted with human SJSA-1 cells at 166.5 kBq, iv after 6 hrs by automated gamma counting method; type: ADME, organism-based; details: in vivo; in short: as §2
[25] = Biodistribution in Lung of athymic mouse xenografted with human SJSA-1 cells at 166.5 kBq, iv after 6 hrs by automated gamma counting method; type: ADME, organism-based; details: in vivo; in short: as §2
[26] = Biodistribution in Stomach of athymic mouse xenografted with human SJSA-1 cells at 166.5 kBq, iv after 6 hrs by automated gamma counting method; type: ADME, organism-based; details: in vivo; in short: as §3
[27] = Biodistribution in Muscle of athymic mouse xenografted with human SJSA-1 cells at 166.5 kBq, iv after 6 hrs by automated gamma counting method; type: ADME, organism-based, Muscle tissue; details: in vivo; in short: as §2
[28] = Biodistribution in Brain of athymic mouse xenografted with human SJSA-1 cells at 166.5 kBq, iv after 6 hrs by automated gamma counting method; type: ADME, organism-based; details: in vivo; in short: as §2
[29] = Biodistribution in Lung of athymic mouse xenografted with human SJSA-1 cells at 166.5 kBq, iv after 24 hrs by automated gamma counting method; type: ADME, organism-based; details: in vivo; in short: as §2
[30] = Biodistribution in Heart of athymic mouse xenografted with human SJSA-1 cells at 166.5 kBq, iv after 24 hrs by automated gamma counting method; type: ADME, organism-based; details: in vivo; in short: as §2
[31] = Biodistribution in Urinary bladder of athymic mouse xenografted with human SJSA-1 cells at 166.5 kBq, iv after 24 hrs by automated gamma counting method; type: ADME, organism-based; details: in vivo; in short: as §3
[32] = Biodistribution in Small intestine of athymic mouse xenografted with human SJSA-1 cells at 166.5 kBq, iv after 24 hrs by automated gamma counting method; type: ADME, organism-based; details: in vivo; in short: as §2
[33] = Biodistribution in Muscle of athymic mouse xenografted with human SJSA-1 cells at 166.5 kBq, iv after 24 hrs by automated gamma counting method; type: ADME, organism-based, Muscle tissue; details: in vivo; in short: as §2
[34] = Biodistribution in Skin of athymic mouse xenografted with human SJSA-1 cells at 166.5 kBq, iv after 24 hrs by automated gamma counting method; type: ADME, organism-based, Skin of body; details: in vivo; in short: as §2

In the case of `CC(=O)NC(CCCCNC(=O)c1cccc([125I])c1)C(=O)NCCCCCC(=O)N[C@H](C(=O)N[C@@H](CO)C(=O)N[C@@H](Cc1ccccc1)C(=O)N[C@@]1(C)CCCCCC/C=C/CCC[C@@](C)(C(=O)N[C@@H](CCC(=O)O)C(=O)N[C@@H](CC(N)=O)C(=O)N[C@@H](Cc2ccccc2)C(N)=O)NC(=O)[C@H](CC(C)C)NC(=O)[C@H](CC(C)C)NC(=O)[C@H](C)NC(=O)[C@H](Cc2c[nH]c3ccccc23)NC(=O)[C@H](Cc2ccc(O)cc2)NC(=O)[C@H](CCC(=O)O)NC1=O)[C@@H](C)O` (some centres undefined), the Drug uptake [1] is reported as 12.4%, the Drug uptake [2] is reported as 16.9% and the Drug uptake [3] is reported as 72.8%. It also gave a Drug uptake [4] of 66.4%, a Drug uptake [5] of 62% and a Drug uptake [6] of 13.52 % ID/g. It also gave a Drug uptake [7] of 4.27 % ID/g, a Drug uptake [8] of 2.52 % ID/g and a Drug uptake [9] of 3.06 % ID/g. The Drug uptake [10] was 0.34 % ID/g, the Drug uptake [11] was 0.06 % ID/g and the Drug uptake [12] was 0.89 % ID/g. The Drug uptake [13] was 0.38 % ID/g, the Drug uptake [14] was 0.24 % ID/g and the Drug uptake [15] was 1.8 % ID/g. It also gave a Drug uptake [16] of 2.72 % ID/g, a Drug uptake [17] of 2.44 % ID/g and a Drug uptake [18] of 2.54 % ID/g. For the same compound, the Drug uptake [19] was 0.58 % ID/g, the Drug uptake [20] was 0.53 % ID/g and the Drug uptake [21] was 2.17 % ID/g. It also gave a Drug uptake [22] of 0.24 % ID/g, a Drug uptake [23] of 11.41 % ID/g and a Drug uptake [24] of 1.99 % ID/g. The Drug uptake [25] was 2.49 % ID/g, the Drug uptake [26] was 1.9 % ID/g and the Drug uptake [27] was 0.25 % ID/g. For the same compound, the Drug uptake [28] was 0.2 % ID/g, the Drug uptake [29] was 0.33 % ID/g and the Drug uptake [30] was 0.37 % ID/g. It also gave a Drug uptake [31] of 0.29 % ID/g, a Drug uptake [32] of 0.86 % ID/g and a Drug uptake [33] of 0.16 % ID/g. It also gave a Drug uptake [34] of 0.52 % ID/g.
